SF-1 act: SF-1 (human) activation; CHO-K1 Gal4-SF-1 LBD luciferase reporter; % increase over DMSO SF-1-specific signal; activation, % at 10 µM; hit rate 1.9% among 65,000;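 active means activation above the mean activation of all tested compounds plus 3 SD, cut at about 50% in these data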
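Material: Transient Gal4-SF-1 LBD reporter, CHO-K1 | Input: 4,000 cells/well | Dosing: One dose, 10 µM compound, 1% DMSO | Incubation: 20 h compound treatment, 37 °C | Detection: SteadyLite luciferase luminescence | Evaluation: Percent activation relative to DMSO median and mock-transfected background | Benchmarks: DMSO-treated SF-1-transfected cells as negative, DMSO-treated mock-transfected cells lacking SF-1 as background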
TNAP act mid DEA: activators of human TNAP at intermediate phosphate acceptor | 64,000 tested, under 10 active | purified TNAP, CDP-star luminescence, 100 mM DEA, 30 min; hits give high values; scale: 0 levamisole-inhibited, 1 vehicle-only enzyme | activation factor at 20 µM | P05186;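 active means activation factor of at least 2 at 20 µM, relative to controls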
Target sequence (P05186 whole entry, looked up): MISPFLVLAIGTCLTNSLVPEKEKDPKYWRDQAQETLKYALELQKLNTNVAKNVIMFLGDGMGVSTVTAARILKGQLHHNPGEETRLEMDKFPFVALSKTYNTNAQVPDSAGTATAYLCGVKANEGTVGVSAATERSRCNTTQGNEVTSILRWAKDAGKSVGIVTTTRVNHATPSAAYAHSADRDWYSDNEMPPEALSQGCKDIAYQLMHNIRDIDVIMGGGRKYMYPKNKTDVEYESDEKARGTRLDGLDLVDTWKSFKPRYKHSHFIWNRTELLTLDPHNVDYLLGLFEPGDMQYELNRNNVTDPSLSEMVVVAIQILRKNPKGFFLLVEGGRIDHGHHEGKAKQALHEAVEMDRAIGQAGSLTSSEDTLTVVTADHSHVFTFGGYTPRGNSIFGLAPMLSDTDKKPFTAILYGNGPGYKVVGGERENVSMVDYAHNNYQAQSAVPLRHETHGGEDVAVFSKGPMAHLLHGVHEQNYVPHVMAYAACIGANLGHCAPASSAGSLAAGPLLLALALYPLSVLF
RORA act: activates the human nuclear receptor RORA; AID 560; CHO-K1 Gal4-RORA LBD luciferase reporter, luminescence; percent increase over mock-subtracted basal signal; P35398; activation, % at 10 µM; hit rate 1.5% among 65,000;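 active means activation above the mean of all tested compounds plus 3 SD, cut at about 49% in these data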;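 further: 0% = DMSO-treated RORA cells and 100% = added signal equal to DMSO minus mock-transfected cells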
MT1-MMP txn act: MT1-MMP promoter transcription activation. HT1080 MT1-MMP promoter luciferase reporter, luminescence, overnight; hits give high values. activation factor at 10 µM. hit rate 0.16% among 86,000;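 active means activation factor of at least 2 for MT1-MMP transcription at 10 µM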
CD11b adhes enh: enhancers of human CD11b/CD18 binding to fibrinogen; P05107+P11215; K562 CD11b/CD18 adhesion to fibrinogen, ATPlite luminescence; activation, % at 10 µM; hit rate 0.07% among 93,000;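 active means 10 µM primary screen giving 50% or more activity, confirmed by 40% or more on retest at that dose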
CD11b adhes inh: CD11b/CD18-fibrinogen binding inhibition; P05107+P11215; K562 CD11b/CD18 adhesion to fibrinogen, ATPlite luminescence; Mn2+ added to activate the integrin; inhibition, % at 10 µM; hit rate 0.54% among 93,000; AID 1497;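 active means primary inhibition of 50% or more at 10 µM, then 40% or more on retest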
Active calls of the source: *; . = no result shown. An excerpt weighted towards active compounds, which were near 2.1% of everything screened.

SMILES	SF-1 act	TNAP act mid DEA	RORA act	MT1-MMP txn act	CD11b adhes enh	CD11b adhes inh
Cc1oc(C(C)(C)C)cc1C(=O)Nc1ccc2c(c1)OCCO2	57*	0.9	64*	1.8	-3	11
Cc1ccc(-n2ncc3c(NCc4cccnc4)ncnc32)c(C)c1	-42	0.9	-47	1.1	.	.
O=C(Cn1cc(C(=O)C2CC2)c2ccccc21)NCc1ccc2c(c1)OCO2	.	.	.	1.2	.	.
CCCc1nnc(NC(=O)c2cccc(OC)c2)s1	37	0.9	57*	1	-1	4
O=C(CSc1nc2ccc([N+](=O)[O-])cc2[nH]1)NC1CCCCCC1	.	.	.	.	-9	102*
CCOC(=O)c1ccc(NC(=O)CC2C(=O)N(c3ccc(F)cc3)C(=O)N2CCC(C)C)cc1 (centres undefined)	.	.	.	1.2	-4	7
Cn1cnc2cc(NC(=O)c3ccc(Cl)cc3)ccc21	67*	0.8	79*	1.4	.	.
Nc1nc(CSCCO)nc(Nc2ccccc2)n1	.	.	.	1.2	4	-12
CCc1ccc(-c2nc(CSCC(=O)N3CCN(c4ccccn4)CC3)c(C)o2)cc1	-18	.	-48	0.8	.	.
Cc1ccc2nc(C)/c(=N\O)c(C)nc2c1	.	.	.	1.4	.	.
C=CCOc1ccc(/C=C/C(C)=N\O)cc1	20	0.9	86*	1.1	-1	27
c1ccc(CNc2ncnc3ccccc23)cc1	-40	.	-56	1	-4	66*
Fc1cccc2sc(N3CCOCC3)nc12	40	1	3	1.4	.	.
COC(=O)c1cccc(C23CC4(C2)[C@H](CN(C)[C@@H]4c2ccccc2)C3c2ccc(Cl)nc2)c1 (some centres undefined)	.	.	.	1	.	.
Clc1ccc(-c2nnc3n2CCCCC3)cc1	.	.	.	1.1	-2	15
COc1ccc2nc(NC(=O)CSc3nnc(-c4ccoc4C)n3C)sc2c1	-7	0.9	107*	1.5	-2	0
Nc1nonc1-c1nc2ccccc2[nH]1	22	0.9	32	1.1	0	-4
CCOc1ccc2nc(N3CCC(C(=O)N4CCN(c5ncccn5)CC4)CC3)sc2c1	18	1	70*	1.2	.	.
CCCCNS(=O)(=O)c1ccc2nc(SCC(=O)Nc3sccc3C#N)[nH]c2c1	-1	0.9	26	1	-8	102*
O=S(=O)(NC1CC1)c1ccc(S(=O)(=O)N(Cc2ccccn2)C2CCCC2)cc1	.	.	.	.	-7	0
COc1ccc(N2Nc3n[nH]c(N)c3N2)cc1	.	.	.	1.5	.	.
O=C(Nc1nnc(CCc2ccccc2)s1)c1cccs1	54*	0.9	39	1.4	2	0
COc1cccc(C2=N/C(=C\N(C)C)C(=O)O2)c1	26	0.9	71*	1.4	0	-1
COc1cccc(C(=O)Nc2nnc(C(C)C)s2)c1	3	0.9	5	0.6	.	.
CCCSc1ncc(Cl)c(C(=O)Nc2ccc(S(=O)(=O)N3CC(C)OC(C)C3)cc2)n1 (centres undefined)	.	.	.	1	-3	10
SMILES	SF-1 act	TNAP act mid DEA	RORA act	MT1-MMP txn act	CD11b adhes enh	CD11b adhes inh
CC(C)OCCCNC(=O)c1c(N)n(/N=C/c2cccs2)c2nc3ccccc3nc12	.	.	.	.	149*	31
Cc1ccc(-c2noc(CCC(=O)NCCN3CCN(Cc4ccccc4)CC3)n2)cc1	-9	1	-5	1	0	-2
Cc1ccc(S(=O)(=O)Nc2nc3ccccc3s2)cc1	.	.	.	1.1	-2	5
Cc1cccc(-n2ncc3c(NCCCO)ncnc32)c1	67*	0.9	83*	1.2	-4	0
COc1ccc(NC(=O)Nc2ccc(OC)cc2)cc1	.	.	.	1.3	-4	4
COc1cccc(C(=O)Nc2ccc(NC(C)=O)cn2)c1	35	0.8	16	1.4	.	.
O=C(NC1CCCCC1)c1ccccc1NC(=O)C1CC(=O)N(c2ccc(Cl)cc2)C1 (centres undefined)	.	.	.	1.3	.	.
O=C(/C(=N/N=C/c1ccc(O)c(O)c1)c1ccccc1)c1ccccc1	.	.	.	.	-11	70
COC(=O)c1cccc(C23CC4(C2)[C@H](CN(CC2CCCCC2)[C@@H]4c2ccccc2)C3c2ccc(Cl)nc2)c1 (some centres undefined)	.	.	.	1	.	.
Cc1ccc(C2CC(=O)NC(SCC(=O)Nc3nccs3)=C2C#N)cc1 (centres undefined)	.	.	.	.	8	10
Oc1ccc(Cl)cc1-c1cc(C(F)(F)C(F)F)nc(-c2ccccc2)n1	.	.	.	1.1	-7	59*
O=C(CSc1nc2ccc([N+](=O)[O-])cc2[nH]1)NC1CCCCC1	.	.	.	.	-3	-7
COc1ccc(C(=O)NCCn2ccc3ccccc32)cc1	58*	0.9	57*	1.1	0	-6
Cc1cccn2cc(-c3ccccc3)nc12	1	0.9	76*	0.8	-4	2
CCCCOC(=O)C(C)Oc1ccc(=O)n(-c2ccccc2)n1 (centres undefined)	4	1	57*	1.3	-2	-3
COc1ccc(C(=O)Nc2n[nH]c(-c3ccncc3)n2)cc1	.	.	.	.	-2	-14
CCCCCCOC(=O)/C=C/c1c(C)[nH]c(=O)[nH]c1=O	.	.	.	.	-7	92
Cc1cccc(NCc2nc3ccccc3n2Cc2ccccc2)c1	.	.	.	1.4	-4	4
CCOC(=O)c1c(NC(=S)NC(=O)c2ccc(Cn3cc(Cl)cn3)o2)sc2c1CCCCC2	.	.	.	.	69*	4
CCOC(=O)C(C(=O)Nc1cccc(C)c1)C1CCCCC1 (centres undefined)	.	.	.	0.9	1	-28
CCCCCCc1cc2cc(S(=O)(=O)c3ccc(F)c(Cl)c3)c(=O)oc2cc1O	.	.	.	.	-8	99
CCOC(=O)C1=C(CC)Nc2ccccc2N=C1NC(=O)Nc1ccc(Cl)c(Cl)c1	.	.	.	.	-13	90*
Clc1ccc(Br)cc1-c1nc(-c2ccncc2)no1	44	0.9	16	1.5	68	-12
COc1ccc(CC(=O)N2CCN(c3ccccn3)CC2)cc1OC	6	1	0	1.1	-2	-6
Clc1ccccc1OCCn1cnc2ccccc21	-8	0.9	51*	1.3	-3	6
SMILES	SF-1 act	TNAP act mid DEA	RORA act	MT1-MMP txn act	CD11b adhes enh	CD11b adhes inh
CCOC(=O)c1c(NC(=S)NC(=O)c2cnn(CC)c2)sc2c1CCC(C)C2 (centres undefined)	.	.	.	.	157*	5
O=C(NCCc1ccccc1)C(=O)NCC1CCCO1 (centres undefined)	.	.	.	1.3	-2	-6
CC1CC1C(=O)OCc1cc(=O)n2cc(Br)ccc2n1 (centres undefined)	55*	1	32	1.3	-1	-4
Cc1ccc(C23CC4CC(CC(C(=O)OCC(=O)NC5CCS(=O)(=O)C5)(C4)C2)C3)cc1 (centres undefined)	.	.	.	.	-4	6
Cc1cccc(-n2ncc3c(N4CCCC4)ncnc32)c1	-23	.	-38	.	.	.
Nn1c(Nc2ccccc2)nc2ccccc2c1=O	-11	0.8	16	0.9	12	3

From PubChem
